# MEKK3 PB1 HTS: MEKK3-MEK5 PB1 interaction, increase or decrease. Q99759. bead-based flow cytometry, Alexa488-MEK5 binding to MEKK3; actives lie on both sides; 0 = blocked by unlabeled MEK5, 100 = vehicle. binding response (% of control), % at 10 µM. 290,000 tested, 1.4% active;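 active = binding response more than 3 SD above or below the average of its plate-row segment, actives on both sides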;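 also: Alexa488 bead fluorescence after subtracting the streptavidin-only scavenger bead signal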
# MEKK2mut PB1 HTS: signal of MEK5 binding to mutant human MEKK2 PB1 domain; bead flow cytometry, Alexa488-MEK5 binding to MEKK2 mutant; percent response, % at 10 µM; 290,000 tested, 0.35% active; AID 1530; in the data active = percent response above about 24%, passing the limit was not always enough
# MEKK2wt PB1 HTS: raises or lowers MEK5 binding to wildtype human MEKK2 PB1 domain | bead flow cytometry, Alexa488-MEK5 binding to MEKK2 WT; actives lie on both sides | AID 1531 | binding response (% of control), % at 10 µM | 290,000 tested, 1.1% active; in the data active = binding response below about 67% or above about 130%
# DNA FID counter: fluorescent intercalator displacement, NS3 helicase counter-screen. DNA fluorescent intercalator displacement, fluorescence. inhibition, % at 7.9 µM. 290,000 tested, 0.17% active; in the data active = inhibition above about 37%;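 also: 0% = vehicle and 100% = reference compound; higher means more ethidium bromide displaced from hairpin DNA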
# T cruzi inh: blocks replication of Trypanosoma cruzi. T. cruzi beta-gal in NIH3T3, luminescence, 90 h. inhibition, % (test concentration not listed). 300,000 tested, 1.4% active. AID 1885;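 active = mean inhibition across valid replicates above about 55%, limit read from the data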;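 also: signal also drops with host cell toxicity which is not excluded here; 0% = plate median of DMSO wells and 100% = zero luminescence signal; higher percent means less beta-gal luminescence so fewer parasites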
#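 System: Mouse NIH/3T3 fibroblasts infected with β-gal-expressing T. cruzi Tulahuen C4 | Quantity: NIH/3T3 cells, 5,000 per well | Reagent: 5000 reporter trypomastigotes per well | Dosing: Compound pinned at 50 nL/well, DMSO | Schedule: 3 h host attachment, then at least 90 h co-culture | Detection: GalScreen luminescence, 60 min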
# HCV NS3 hel inh: HCV NS3 helicase inhibition. NS3 helicase DNA unwinding, Cy5 molecular beacon fluorescence. inhibition, % at 10.9 µM. 290,000 tested, 0.56% active;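 active = inhibition above the mean of all tested compounds plus 3 SD, set per campaign, cut at about 35% in these data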;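 also: 0% = DMSO wells and 100% = thioflavine S control wells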
#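 Assay system – hepatitis C virus NS3 helicase domain fragment enzyme · Buffer or medium – MOPS pH 6.5, MgCl2, DTT, Tween20, BSA · Reagent – Cy5/quencher beacon DNA duplex and ATP to start · Compound – single 10.9 µM dose · Timing – 1 h at 25 °C · Technique – Cy5 beacon fluorescence read at start and 1 h · Measure – % inhibition of unwinding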
# MEKK2wt confirm: raises or lowers MEK5 binding to wildtype human MEKK2, retest; 5,900 tested, 2.4% active; AID 1892; binding response (% of control), % at 10 µM; shares compounds with MEKK3 PB1 HTS; bead flow cytometry, Alexa488-MEK5 binding to MEKK2 WT; actives lie on both sides; in the data active = binding response below about 16% or above about 210%; inactive = in between
# MEKK2mut confirm: signal of MEK5 binding to mutant human MEKK2, retest; shares compounds with MEKK3 PB1 HTS; bead flow cytometry, Alexa488-MEK5 binding to MEKK2 mutant; percent response, % at 10 µM; 5,900 tested, 2% active; in the data active = percent response mostly above about 71%, no sharp cut-off; inactive = mostly below about 38%;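 also: higher means compound restores mutant binding toward wildtype level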
# MEKK3 confirm: MEKK3-MEK5 PB1 inhibition, single concentration confirmation | shares compounds with MEKK3 PB1 HTS | bead flow cytometry, Alexa488-MEK5 binding to MEKK3; stronger effect = lower value | binding response (% of control), % at 10 µM | 5,900 tested, 1.8% active | AID 1894;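 active = binding response below 72% of control, or above a set upper limit, though filed actives all read lower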;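 also: 100% = DMSO only wells and 0% = binding blocked by excess unlabeled MEK5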
# Numbers without * were called inactive; x = not tested or not shown; [ ] = dose if it differs, or a comment. Rows were chosen to be rich in hits. Some 4.1% of all compounds tested hit in one or more screens of this group.
SMILES,MEKK3 PB1 HTS,MEKK2mut PB1 HTS,MEKK2wt PB1 HTS,DNA FID counter,T cruzi inh,HCV NS3 hel inh,MEKK2wt confirm,MEKK2mut confirm,MEKK3 confirm
Brc1cccc(-c2nc3cccnc3nc2-c2cccc(Br)c2)c1,104,0,98,-4,49,-11,x,x,x
Cc1ccc(NC(=O)CN(C)S(=O)(=O)c2cccc3cccnc23)cc1,107,5,108,-20,-4,20,x,x,x
COc1cccc(/C=C2/C(=O)NN(c3ccc(C)c(C)c3)C2=O)c1,104,11,110,-23,2,0,x,x,x
C=CCC(NCc1ccco1)c1ccc(OC)cc1OC (stereo unspecified),92,-6,93,1,4,-7,x,x,x
O=C(CN(C(=O)CCC(=O)Nc1ccccn1)c1ccccc1F)NCc1ccc2c(c1)OCO2,100,-3,101,-28,4,-3,x,x,x
CCCCSc1nnc(-c2ccccc2NC(C)=O)c(=O)[nH]1,95,-9,94,10,x,1,x,x,x
CCCNC(=O)c1ccccc1NC(=O)c1ccccc1N(C)S(=O)(=O)c1ccc(C)cc1,94,1,93,-7,17,-2,x,x,x
C=C1CCN([C@H](C(=O)NCc2ccc(Cl)cc2)C(C)C)S(=O)(=O)c2ccccc21,80*[inhibitor],-3,96,x,x,x,95,-5,97
CCCCc1c(C)c(C#N)c2nc3ccccc3n2c1NCCN(C)C,101,0,104,8,40,-7,x,x,x
O=C(N/N=C/c1cccc(NC(=O)c2ccc(Cl)cc2)c1)c1ccc(O)cc1,44*[inhibitor],-13,38*[inhibitor],-4,-14,-8,96,-2,101
O=S(=O)(NC(=NC1CCCCC1)c1ccccc1F)c1ccccc1,100,-4,98,-19,-4,-5,x,x,x
O=C(NCc1csc2ccccc12)Nc1cc(Cl)cc(Cl)c1,123,29,138*,2,44,0,106,-4,98
CCOC(=O)Nc1c(C(=O)OC)[nH]c2cc(OC)ccc12,107,11,102,-3,-6,11,x,x,x
CCOC(=O)c1cnc2ccccc2c1NCCO,87,-3,99,1,15,-4,x,x,x
COc1ccc(-n2cc(CNC3CCN(C)CC3)c(-c3cccc(F)c3)n2)cc1,108,49,169*,42*,17,-68,150,36,109
O=C(c1cc(N2C(=O)C3C4CCC(C4)C3C2=O)ccc1Cl)N1CCN(c2ccccc2F)CC1 (stereo unspecified),105,-1,99,-4,6,-14,x,x,x
CCN1CCN(Cc2ccc(NC(=O)c3ccc(C)c(NC(=O)c4ccnnc4)c3)cc2C(F)(F)F)CC1,81*[inhibitor],-6,99,x,-3,x,112,5,103
Cc1nc2c(cc1C(=O)N/N=C/c1ccc([N+](=O)[O-])cc1)c(=O)n(C)c(=O)n2C,135*,1,108,-2,-8,-1,105,12,111
CC(=O)c1cccc(N(C(=O)Cn2nnc3ccccc32)C(C(=O)NCc2ccccc2)c2ccccn2)c1 (stereo unspecified),130*,2,105,-32,1,-5,94,4,97
O=C(CN1CCN(C(=O)c2cccs2)CC1)Nc1ccc(Br)cc1,99,-2,100,-17,-9,10,x,x,x
C1CCC(C23CC4CC(CC(C4)C2)C3)NC1 (stereo unspecified),123*,7,100,3,5,7,101,-1,102

# High-throughput results from PubChem BioAssay.
